Laboratory results taken from publication PMC9119696 (Nature chemical biology, 2021).
Where “and” joins values, the source holds several entries; their conditions need not be identical. Identical values can stand only once.

Legend:
Thiol reactivity assay = assay type: physicochemical; settings: compared with 2; reactivity varied by an order of magnitude
IMR90 lung fibroblast = IMR90 lung fibroblast viability; assay type: cell-based; settings: IMR90 lung fibroblasts
GST-Pin1 [1] = target: T1, GST-Pin1 (Homo sapiens, UniProt Q13526); assay: Competitive fluorescence polarization; assay type: binding
T1 sequence (Q13526 whole entry): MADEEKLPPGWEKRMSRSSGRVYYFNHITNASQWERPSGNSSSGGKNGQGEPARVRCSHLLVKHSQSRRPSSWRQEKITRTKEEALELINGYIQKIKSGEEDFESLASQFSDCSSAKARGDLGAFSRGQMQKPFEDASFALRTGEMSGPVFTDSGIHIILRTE
Method in brief: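 GST-Pin1 (250 nM) preincubated 14 h at 4 °C with compound and 5 nM N-terminal fluorescein-labelled peptide probe (Bth-D-pThr-Pip-Nal). Buffer: 10 mM HEPES, 10 mM NaCl, 1% glycerol pH 7.4, 10 µg ml-1 BSA, 0.01% Tween-20, 1 mM DTT. Ki calculated from probe concentration, 85% probe bound and Pin1 concentration. Kinact from dose- and time-dependent runs. n = 3 samples ± s.e.m.; 2 experiments.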

GST-Pin1 [2] = target: T1, GST-Pin1; assay: Chymotrypsin-coupled PPIase activity assay; assay type: biochemical; settings: read-out: apparent Ki (PPIase assay); measured at 12 h
Method in brief: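 GST-Pin1 (50 nM) preincubated with test compound for 12 h at 4 °C in 35 mM HEPES pH 7.8, 0.2 mM DTT, 0.1 mg ml-1 BSA. Chymotrypsin (final 6 mg ml-1) was added just before starting, followed by Suc-Ala-pSer-Pro-Phe-pNA substrate.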

[3] = Acute toxicity model in mice; assay type: in vivo; settings: daily 10, 20 or 40 mg kg^–1 IP for 2 weeks
Method in brief: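 Mice, 3 per arm, 14 days: vehicle; 10 mg kg-1 once daily; 20 mg kg-1 every other day; 40 mg kg-1 once daily; 40 mg kg-1 every other day. Given by IP injection in 5% N-methylpyrrolidone, 5% solutol, 20% DMSO. Adverse effects and weight recorded; postmortem examination.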

Pin1 = assay: In vivo Pin1 engagement, spleen competition pulldown; parameters: species or system mice; settings: 20 mg kg^–1 oral gavage, three doses over 2 days
Method in brief: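 Mice dosed by oral gavage with vehicle or 10 or 20 mg kg-1, three doses over two consecutive days. Spleens harvested 4 h after the last dose, ground and lysed in HEPES pH 7.4/NaCl/glycerol/TCEP/NP-40 buffer with protease inhibitors. Lysate clarified and normalized by BCA to 2.5 µg µl-1. Competition pulldown run with a desthiobiotin-tagged probe analogue.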

[4] = tested on: IRAK1 Thr209 phosphorylation; assay: IRAK1 Thr209 phosphorylation immunoblot; assay type: cell-based; settings: HeLa, 24 h post-IR
[5] = tested on: 275 human cancer cell lines; assay: PRISM cancer cell viability screening; assay type: cell-based; settings: 5-day treatment, 275 cell lines
Method in brief: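 Pooled, 24-nucleotide-barcoded cancer cell lines (275 in total) exposed to test compound for 5 days. Eight-point curve in fourfold dilutions from a top concentration of 20 µM.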

PATU-8988T Pin1 KO cells [6] = assay: 2D growth over time viability; assay type: cell-based; settings: 1 μM, up to 8 days
Method in brief: (§1)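 Cells seeded at 500 per well (PATU-8988T: 100 per well) and dosed with test compound or DMSO the next day. Kept at 37 °C, 5% CO2, with medium and compound renewed every 48 h. One plate per time point (days 0, 2, 4, 6, 8); the day 0 plate was read before dosing. Viability measured by CellTiter-Glo luminescence.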

MDA-MB-468 = assay: 2D growth over time viability; assay type: cell-based; settings: up to 8 days, 2.5 μM
Method in brief: as §1

PATU-8988T WT Pin1 cells = assay: 3D Matrigel dome antiproliferative assay; assay type: cell-based; settings: 1 μM, 9-day treatment
Method in brief: (§2)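 1,000 cells per Matrigel dome, one dome per well, left 15 min at 37 °C to solidify. Medium with test compound renewed every 3 days. After 9 days, 3D CellTiter-Glo was added and the plate shaken 1 h at room temperature before reading luminescence. n = 9 biological replicates per condition.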

PATU-8988T Pin1 KO cells [7] = assay: 3D Matrigel dome antiproliferative assay; assay type: cell-based; settings: 1 μM, 9-day treatment
Method in brief: as §2

PATU-8988T cells = assay: Cell cycle analysis; assay type: cell-based; settings: 2.5 μM, 4 days
Method in brief: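 PATU-8988T cells treated 4 days with DMSO (0.1%), test compound or a non-covalent analogue (each 2.5 µM), with medium replaced on day 3; run in triplicate or more. Pulsed with 10 µM BrdU for 1 h, then fixed in 70% ethanol and denatured in 2 M HCl/0.5% Triton X-100 (30 min, RT). Neutralised with 0.1 M Na2B4O7 pH 8.5 and stained overnight at 4 °C with anti-BrdU-FITC. Counterstained with propidium iodide plus RNase A (each 50 µg ml-1) and analysed by FACS.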

[8] = tested on: Myc transcriptional activity in HEK293 cells; assay: Myc luciferase reporter assay; assay type: cell-based; settings: 2 μM, 48 h, cotransfected Pin1
Method in brief: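 HEK293 cells (DMEM, 10% FBS, 2.5 mM L-glutamine, nonessential amino acids) grown in six-well plates to 80% confluence. Lipofected with 4× E-box-luciferase and Pin1-Flag plasmids plus β-galactosidase as internal control. Compound added at transfection; cells harvested 48 h later. Cells lysed, sonicated and cleared before luciferase read-out.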

[9] = tested on: transplanted neuroblastoma cells in zebrafish embryos; assay: Zebrafish neuroblastoma allograft transplant model; assay type: in vivo; settings: 100 μM in fish water, 5 days
Method in brief: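 Neuroblastoma cells obtained by dicing 4-month-old Tg(dβh:MYCN;dβh:EGFP) fish in PBS and transplanted into embryos. Live fish imaged under identical conditions. Tumour burden quantified as the area of EGFP-fluorescent tumour mass.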

[10] = tested on: KPC mouse-derived pancreatic cancer cells in B6 mice; assay: KPC orthotopic pancreatic cancer mouse model; assay type: in vivo; settings: for survival: n = 8
Method in brief: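 Pancreatic cancer cells from a KPC mouse (Pdx1-Cre, lsl-KrasG12D/+, lsl-tp53R172H/+) transplanted orthotopically into the pancreatic tail of B6 mice. Daily IP dosing with vehicle or test compound at 20 or 40 mg kg-1 began one week later. Mice were euthanised when the largest control tumour reached 2 cm in length, and tumours were collected and measured.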

[11] = dose- and time-dependent FP assay

## CC(C)(C)CN(C(=O)CCl)C1CCS(=O)(=O)C1 (centres unmarked) [Sulfopin]
Thiol reactivity assay
  thiol reactivity: dramatically less reactive
IMR90 lung fibroblast
  no toxicity up to (IMR90 viability): > 25 µM
GST-Pin1 [1]; [11]
  Kinact: 0.03 min⁻¹
  second-order rate constant (Kinact/Ki): 84 M⁻¹ s⁻¹
GST-Pin1 [1]; read-out: apparent Ki (FP assay), after 14 h incubation
  Ki: 17 nM
GST-Pin1 [2]
  Ki: 211 nM
[3]
  adverse effects, weight loss: No adverse effects or weight loss were recorded
Pin1
  in vivo Pin1 engagement in spleen: Effective Pin1 engagement was observed in three out of three mice
[4]
  concentration decreasing IRAK1 Thr209 phosphorylation: ≤ 100 nM
[5]
  antiproliferative activity (PRISM): limited to no antiproliferative activity
  number of cell lines with EC50 <3 μM: nine
PATU-8988T Pin1 KO cells [6]
  effect on cellular viability: no significant effect on viability
MDA-MB-468
  antiproliferative effect (growth over time): most pronounced sensitivity
PATU-8988T WT Pin1 cells
  antiproliferative activity in 3D Matrigel domes: modest antiproliferative activity
PATU-8988T Pin1 KO cells [7]
  antiproliferative activity in 3D Matrigel domes: no effects observed
PATU-8988T cells
  cells in G1 phase: increased the number of cells found in G1 phase
  cells in S phase: reduced the percentage of cells in S phase
[8]
  relative luciferase activity (Myc reporter): significant reduction in relative luciferase activity
[9]
  eGFP-labeled tumor mass size: decreased in size
[10]; 20 mg kg^−1 daily
  survival: 37.5 days
[10]; 40 mg kg^−1 daily IP, 27 days, n = 4
  average tumor volume: 1,210.91 cm^3
[10]; 40 mg kg^−1 daily
  survival: 48.125 days
[10]; 40 mg kg^−1 versus control
  average increase in survival: 18.125 days and 18 days
